The values that follow come from ChEMBL document CHEMBL3997773, “Synthesis of C-4-Substituted Steviol Derivatives and Their Inhibitory Effects against Hepatitis B Virus” (J Nat Prod, 2016).

Series [1] deals with Transcription factor p65 (Homo sapiens) (UniProt Q04206). The series is described as follows: Decrease in NF-kB p65 phosphorylation in human HuH7 cells transfected with pHBV1.2 at 2.5 ug/ml after 2 days by immunoblot method relative to control. The series is classed as cell-based. The method in brief: (§1)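 Huh7 cells were transfected with pHBV1.2 for 2 days, then treated at 2.5, 5 or 10 μg/mL for another 2 days. Whole-cell protein was extracted with protease inhibitors. NF-κB p65/p50, phospho-p65, IKKα/β and IκBα/phospho-IκBα were detected by immunoblot. Blots are representative of three experiments.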

Series [2] shares this target. In words: Decrease in NF-kB p65 phosphorylation in human HuH7 cells transfected with pHBV1.2 at 10 ug/ml after 2 days by immunoblot method relative to control. The series is classed as cell-based. The method in brief:
as §1
(In general: A western blot detects proteins with antibodies after separation by electrophoresis.)

The test system of series [3] is Huh-7. In words: Decrease in NF-kB p65 protein expression in human HuH7 cells transfected with pHBV1.2 at 10 ug/ml after 2 days by immunoblot method relative to control. The series is classed as functional. The method in brief: as §1
Series [4] is described as follows: Antiviral activity against Hepatitis B virus subtype adw2 infected in human HuH7 cells assessed as reduction in HBx level at 10 ug/ml after 2 days by immunoblot method relative to control. The class given is functional. In a few lines:
(§2)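 Huh7 cells were transfected with pHBV1.2 (1.2-fold HBV adw2 genome) for 2 days, then exposed to 2.5, 5 or 10 μg/mL for another 2 days. Whole-cell protein was extracted with protease inhibitors. SHBs, HBcAg and HBx were detected by immunoblot, with α-tubulin for comparison.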

The nature of series [5]: Selectivity index, ratio of TC50 for human HepG2.2.15 cells to IC50 for Hepatitis B virus subtype adw2 infected in human HuH7 cells assessed as inhibition of viral DNA replication.
Series [6] relates to Huh-7. In words: Decrease in IKKbeta protein expression in human HuH7 cells transfected with pHBV1.2 at 5 ug/ml after 2 days by immunoblot method relative to control. The series is classed as functional. The method in brief:
as §1

Series [7] deals with T1, NF-kappa-B inhibitor alpha (Homo sapiens) (UniProt P25963).
T1 sequence (whole entry): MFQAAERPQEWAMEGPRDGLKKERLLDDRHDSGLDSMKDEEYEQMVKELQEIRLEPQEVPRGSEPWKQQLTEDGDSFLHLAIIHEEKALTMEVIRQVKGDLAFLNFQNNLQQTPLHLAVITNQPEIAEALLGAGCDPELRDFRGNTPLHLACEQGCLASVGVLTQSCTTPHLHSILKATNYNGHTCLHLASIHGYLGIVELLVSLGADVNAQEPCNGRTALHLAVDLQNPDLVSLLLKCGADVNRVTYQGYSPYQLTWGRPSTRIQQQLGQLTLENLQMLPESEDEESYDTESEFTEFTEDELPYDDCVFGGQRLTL
The series is described as follows: Decrease in IKBalpha phosphorylation in human HuH7 cells transfected with pHBV1.2 at 2.5 ug/ml after 2 days by immunoblot method relative to control. The class given is cell-based. In a few lines: as §1

The test system of series [8] is Huh-7. The series is described as follows: Decrease in IKBalpha protein expression in human HuH7 cells transfected with pHBV1.2 at 10 ug/ml after 2 days by immunoblot method relative to control. The series is classed as functional. The method in brief:
as §1

In series [9] the test system is Huh-7. In words: Decrease in IKKalpha protein expression in human HuH7 cells transfected with pHBV1.2 at 5 ug/ml after 2 days by immunoblot method relative to control. The series is classed as functional. The method in brief:
as §1

The subject of series [10] is Huh-7. The series is described as follows: Decrease in IKBalpha protein expression in human HuH7 cells transfected with pHBV1.2 at 2.5 ug/ml after 2 days by immunoblot method relative to control. The series is classed as functional. The method in brief: as §1
A short description of series [11]: Antiviral activity against Hepatitis B virus subtype adw2 infected in human HuH7 cells assessed as reduction in HBcAg level at 2.5 ug/ml after 2 days by immunoblot method relative to control. The series is classed as functional. In a few lines: as §2
The target in series [12] is Transcription factor p65 (Homo sapiens) (UniProt Q04206). The series is described as follows: Decrease in NF-kB p65 phosphorylation in human HuH7 cells transfected with pHBV1.2 at 5 ug/ml after 2 days by immunoblot method relative to control. The class given is cell-based. The method in brief:
as §1

Series [13] relates to Hepatitis B virus subtype adw2. In words: Antiviral activity against Hepatitis B virus subtype adw2 infected in human HuH7 cells assessed as inhibition of HBeAg secretion after 3 days by EIA. The series is classed as functional, cell-based. In a few lines: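 HBV-expressing Huh7 cells were given 2.5, 5 or 10 μg/mL for 3 days. HBsAg and HBeAg in the conditioned medium were measured by enzyme immunoassay. Mean ± SD, n = 3, compared with untreated cells.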

For series [14], the system named is Huh-7. In words: Effect on p38 MAPK protein expression in human HuH7 cells transfected with pHBV1.2 at 2.5 ug/ml after 2 days by immunoblot method relative to control.
Series [15] concerns Huh-7. The series is described as follows: Effect on NF-kB p50 protein expression in human HuH7 cells transfected with pHBV1.2 at 2.5 ug/ml after 2 days by immunoblot method relative to control. The series is classed as functional. The method in brief:
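HBV adw2 genome plasmid pHBV1.2 transfected into Huh7 for 2 days, then 2.5, 5 or 10 μg/mL for another 2 days. Whole-cell protein extracted with protease inhibitors, then SDS-PAGE immunoblot for NF-κB and MAPK pathway proteins. Blots are representative of three sets of experiments.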

For series [16], the system named is Hepatitis B virus subtype adw2. In words: Antiviral activity against Hepatitis B virus subtype adw2 infected in human HuH7 cells assessed as inhibition of viral DNA replication after 3 days by RT-PCR method. The class given is functional, cell-based. The method in brief: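 HBV-expressing Huh7 cells were dosed at 2.5, 5 or 10 μg/mL for 3 days. Viral DNA was isolated from virion particles in the conditioned medium and quantified by real-time PCR. Mean ± SD, n = 3, compared with untreated cells.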

The next series concerns Hepatitis B virus. The series is described as follows: Decrease in HBV X promoter activity infected in human HuH7 cells cotransfected with pHBV1.2 at 10 ug/ml after 24 hrs by luciferase reporter gene assay. The series is classed as cell-based. The method in brief:
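Huh7 cells were seeded for 24 h, then cotransfected with pHBV1.2, pRLSV40 and a pGL4.17-based Core (nt 1636-1851), S (nt 3114-220), PreS (nt 2438-2855) or X (nt 1071-1357) promoter-luciferase construct for 24 h. Cells were then treated at 10 μg/mL for 24 h and lysates were assayed for luciferase. Mean ± SD, n = 3.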

A short description of series [17]: Cytotoxicity against human HepG2.2.15 cells assessed as reduction in cell viability after 3 days by MTS assay. The following applies: read-out: TC50. On the technique in general: Tetrazolium assays rely on reduction of a dye to a coloured formazan, in cell work by metabolically active cells.
Series [18] in a line: Effect on AP-2 (unknown origin) promoter activity expressed in human HuH7 cells cotransfected with pHBV1.2 at 10 ug/ml after 24 hrs by luciferase reporter gene assay. The class given is cell-based. The method in brief:
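Huh7 seeded in 24-well plates for 24 h. They were cotransfected with pHBV1.2 plus a luciferase reporter carrying the AP-2 (pAP2-Luc) or ISRE (pISRE-Luc) element, at 1 μg/well, and pRLSV40, in serum-free DMEM for 24 h. After a PBS wash, cells were placed in DMEM with 2% FBS and treated with 10 μg/mL. Luciferase was read from lysates; mean ± SD, n = 3.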
(Reporter assays use an easily measured gene product as a stand-in for the process of interest.)

Molecules are shown by their SMILES. Activity calls are given as the source filed them. The calls are words filed in the database; no cut-off is given here.

Transcription factor p65 (Homo sapiens), sequence (Q04206 whole entry): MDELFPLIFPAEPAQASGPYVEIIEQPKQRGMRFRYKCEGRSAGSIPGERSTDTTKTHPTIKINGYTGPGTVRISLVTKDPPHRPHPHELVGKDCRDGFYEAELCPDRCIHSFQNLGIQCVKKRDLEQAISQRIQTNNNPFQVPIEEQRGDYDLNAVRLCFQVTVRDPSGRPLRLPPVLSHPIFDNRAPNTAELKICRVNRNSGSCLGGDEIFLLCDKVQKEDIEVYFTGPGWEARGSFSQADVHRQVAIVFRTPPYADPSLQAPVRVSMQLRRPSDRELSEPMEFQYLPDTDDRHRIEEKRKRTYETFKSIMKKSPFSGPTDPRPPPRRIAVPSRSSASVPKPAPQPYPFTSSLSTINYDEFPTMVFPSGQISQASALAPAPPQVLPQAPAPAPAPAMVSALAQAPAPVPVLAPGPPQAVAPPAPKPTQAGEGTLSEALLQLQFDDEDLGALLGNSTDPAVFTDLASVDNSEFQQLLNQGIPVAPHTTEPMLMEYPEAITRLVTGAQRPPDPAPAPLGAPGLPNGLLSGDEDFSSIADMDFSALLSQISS

In the case of `C=C1C[C@@]23CC[C@H]4[C@@](C)(CCC[C@@]4(C)NC(=O)NCCCC)[C@@H]2CC[C@]1(O)C3`, the fold change (FC) was determined as 0.95 in series [1]; 0.23 in series [2]; 0.33 in the series with Huh-7 [3]; 0.15 in series [4]; 0.97 in the series with Huh-7 [6]; 0.97 in series [7]. Further, the “fold change (FC)” value with Huh-7 [8] stood at 0.25; in the series on Huh-7 [9], 1.01; in the series on Huh-7 [10], 0.97; in series [11], 0.78; in series [12], 0.88; with Huh-7 [14] it was 1.01. In the series with Huh-7 [15], the “fold change (FC)” value is 1.01. In addition, the selectivity ratio in series [5] came out at 57.7. In addition, the inhibition result in series [13] and in [16] was “Dose-dependent effect” each time. For the same compound, the outcome in the series on Hepatitis B virus was Active. For the same compound, in [17], the CC50 at 72 h turned out to be 972 µM. Also, the outcome in series [18] was inactive.
